Bioassay records deposited in PubChem BioAssay by Johns Hopkins Ion Channel Center.
This is a sample that favours compounds with a hit; in the whole collection about 3.8% have one here.
KCNQ1 block: blocks the human KCNQ1 potassium channel | 310,000 compounds, 1.3% hits | B-score at 10 µM | P51787 | CHO-K1 KCNQ1, FluxOR thallium flux fluorescence; hits give high values;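 active = compounds whose thallium flux B-score, printed positive for inhibition, exceeds three library SD while starting fluorescence stays within three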;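 also: channel opened by potassium depolarization with thallium stimulus after 20 min compound exposure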
KCNK3 inh: human KCNK3 channel inhibition, primary screen; AID 602410; O14649; B-score at 10 µM; 340,000 compounds, 0.84% hits; CHO-KCNK3 thallium flux, FluxOR fluorescence; hits give low values;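 active = B-score under library mean minus 4 SD, starting fluorescence ratio at most library mean plus 5 SD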;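 also: more negative B-score means stronger inhibition of thallium flux through KCNK3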
Kir21 inh: blocks the mouse Kir2.1 inward-rectifier potassium channel | P35561 | HEK293-Kir2.1, FluxOR thallium flux fluorescence; hits give low values | B-score at 10 µM | 310,000 compounds, 0.85% hits | AID 1672;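 active = fluorescence ratio B-score at or below minus 3 SD of library scores, with starting-brightness B-score within 2 SD, cut at about -4.2 in these data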;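 also: channel flux triggered by added potassium and thallium sulfate stimulus; B-score of peak minus minimum fluorescence over baseline after thallium stimulus; more negative B-score means stronger Kir2.1 block with less thallium influx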
KCNK9 inh: human KCNK9 channel inhibition; Q9NPC2; HEK293 KCNK9, FluxOR thallium flux fluorescence; hits give low values; B-score at 10 µM; 310,000 compounds, 1.2% hits; AID 488922;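 active = ratio B-score over 3 SD below the library mean, with starting fluorescence within 5 SD of its mean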;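 also: negative B-score means less thallium flux so channel inhibition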
KCNQ1 act: potentiators or activators of human KCNQ1 potassium channel | 310,000 compounds, 0.35% hits | CHO-K1 KCNQ1, thallium flux FluxOR fluorescence; hits give high values | B-score at 10 µM | P51787;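 active = fluorescence ratio B-score, a plate-corrected score, at least three library SD, with initial intensity B-score within 5 SD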
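System: CHO-K1 cells stably expressing KCNQ1 / Medium: assay buffer for compound exposure, DMSO matched across wells / Reagent: thallium- and potassium-containing depolarizing buffer / Compound: one concentration, matched DMSO / Incubation: 20 min compound pretreatment at room temperature / Measured by: kinetic FluxOR fluorescence, 10 s baseline plus 110 s post-stimulus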
hERG protect: hERG (human) protection from proarrhythmic block | CHO-hERG, FluxOR thallium flux, dofetilide IC70 present | 310,000 compounds, 0.51% hits | AID 1511 | Q12809 | activation (rescue from dofetilide block), less the hit threshold, % at 10 µM;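 active = activation above the mean of controls blocked by dofetilide plus 5 SD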;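 also: thallium influx through hERG after potassium depolarization seen as dye fluorescence rise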
KCNK9 inh conf: confirmation of human KCNK9 potassium channel inhibitors | HEK293 KCNK9 cells, FluxOR thallium flux fluorescence | shares compounds with KCNK9 inh | 4,900 compounds, 43% hits | inhibition, % at 10 µM | AID 492992;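 active = thallium signal inhibited by more than 5 SD of the compound-free buffer control wells, on both duplicate plates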
Kir2-1 spec: tests whether KCNK9 modulators also affect mouse Kir2.1. inhibition, % at 10 µM. shares compounds with KCNK9 inh. Kir2.1 cells, FluxOR thallium flux fluorescence. 4,900 compounds, 4% hits;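 active = thallium signal drop more than 5 SD beyond the mean of the no-compound control wells, seen in both duplicate plates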;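 also: signal is fluorescence rise after thallium addition divided by baseline fluorescence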
HEK293 Tl ctr: second check of KCNK9 modulator effects in non-induced HEK293 cells. shares compounds with KCNK9 inh. FluxOR thallium flux. inhibition, % at 10 µM. 4,900 compounds, 40% hits. AID 492997;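 active = thallium signal drop beyond 5 SD of the untreated control mean, on both duplicate plates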
Of the large screens only hits and unclear results are named; the others gave an inactive call (follow-up assays come after a bar, where shown).

CCOc1ccccc1-n1c(SCC(=O)Nc2nccs2)nnc1-c1ccoc1C	KCNK9 inh -8.7 | KCNK9 inh conf 47% | Kir2-1 spec inactive | HEK293 Tl ctr 26%
CCOC(=O)N/N=C\c1ccc(-c2cc(Cl)ccc2Cl)o1	KCNK9 inh -8.6 | KCNK9 inh conf 45% | Kir2-1 spec inactive | HEK293 Tl ctr inactive
COc1ccccc1Nc1nc(-c2cccc([N+](=O)[O-])c2)cs1	none
Cc1ccccc1COC(=O)CNC(=O)c1sc2ccccc2c1Cl	none | KCNK9 inh conf inactive | Kir2-1 spec inactive | HEK293 Tl ctr inactive
COc1ccc(O)c(C(=O)c2cc(C#N)c(=O)n(-c3ccc(Cl)cc3)c2)c1	none
COc1ccc(N=Cc2sc(O)c3ccccc23)cc1	none
COc1ccc(CNCc2ccncc2)c(OC)c1	none
Cc1cc(C)cc(C(=O)N2CCC3(CC2)NCCc2[nH]cnc23)c1	none
Cc1ccc(-n2cc(C(=O)c3cc(Cl)ccc3O)cc(C#N)c2=O)cc1	none
O=C(CN1CCN(c2ccccc2O)CC1)Nc1ccc2c(c1)OCCCO2	none (no result: KCNQ1 block, Kir21 inh, KCNK9 inh, KCNQ1 act, hERG protect)
COc1ccc(C(=O)OC2CCN(c3ncc(C(F)(F)F)cc3Cl)CC2)cc1	none | KCNK9 inh conf inactive | Kir2-1 spec inactive | HEK293 Tl ctr inactive
Cc1ccnc(NC(=O)C23CC4CC(CC(C4)C2)C3)c1	none | KCNK9 inh conf inactive | Kir2-1 spec inactive | HEK293 Tl ctr inactive
CCN(CC(=O)Nc1ccc(NC(C)=O)cc1)C(=O)Cc1ccc(Cl)c(Cl)c1	none
COc1ccc(-c2nnc(SCC(=O)Nc3c(Cl)cc(Cl)cc3C(=O)O)o2)cc1	none (no result: KCNQ1 block, Kir21 inh, KCNK9 inh, KCNQ1 act, hERG protect)
CNC(=O)C1CC(=O)N(c2ccc(OCC(=O)Nc3ccccc3)cc2)C1 (configuration not stated)	none (no result: KCNQ1 block, Kir21 inh, KCNK9 inh, KCNQ1 act, hERG protect)
Cc1ccccc1NC1=C(C(=O)c2ccccc2)N(C)S(=O)(=O)c2ccccc21	KCNK3 inh -9, KCNK9 inh -12 | KCNK9 inh conf 32% | Kir2-1 spec inactive | HEK293 Tl ctr 38%
